# Measurements of several laboratories.
# Compare with care: the assays were run in different laboratories.
# Target: Mitogen-activated protein kinase kinase kinase 10 (MAP3K10, Homo sapiens, UniProt Q02779)
SMILES,test,setting,endpoint,value
CNCc1ccccc1-c1csc([C@@H](C)Nc2nc(C)nc3cc(OC)c(OC)cc23)c1,"cell-free assay, competition with immobilised ligand",1 µM,remaining binding,96%
CNC(=O)c1cc(Oc2ccc(NC(=O)Nc3ccc(Cl)c(C(F)(F)F)c3)cc2)ccn1,cell-free assay,0.5 µM,remaining signal,104%
CCCOc1ccc([C@@H]2[C@@H](C(=O)O)[C@H](c3ccc4c(c3)OCO4)CN2CC(=O)Nc2c(CC)cccc2CC)cc1,"cell-free assay, competition with immobilised ligand",1 µM,remaining binding,100%
Nc1ncnc2occ(-c3ccc(NC(=O)Nc4cc(C(F)(F)F)ccc4F)cc3)c12,"cell-free assay, inhibitor",20 µM,remaining signal,0%
CC(C)(O)[C@H]1CC[C@H](Nc2ccc3ncc(-c4cccc(C(F)(F)F)c4)n3n2)CC1,"enzyme activity, inhibitor",1 µM,remaining activity,85%
O=C(Nc1cnn(-c2csc(C(=O)NC3COC3)c2)c1)Nc1ccccc1Cl,"enzyme activity, inhibitor",5 µM,remaining activity,98.5%
O=C(N1CCS(=O)(=O)CC1)N1C[C@H](c2ccc(OC(F)(F)F)cc2)C[C@H](c2nc(C3CC3)no2)C1,"cell-free assay, competition with immobilised ligand",1 µM,remaining binding,99%
CC(C)(C)c1nc2c(s1)c1nc(N)ncc1c1ccc(NS(=O)(=O)c3c(F)cccc3F)c(F)c12,"enzyme activity, inhibitor, radiometric",1 µM,remaining activity,102%
C[C@@H]1CN(c2cc(-c3n[nH]c4ccc(OC5(C)CC5)cc34)ncn2)C[C@H](C)O1,"cell-free assay, competition with immobilised ligand",0.1 µM,remaining binding,100%
O=C(Nc1cnn(-c2csc(C(=O)NC3COC3)c2)c1)Nc1c(F)cccc1Cl,"enzyme activity, inhibitor",5 µM,remaining activity,94.3%
c1ccc(CNc2nc(N3CCOc4ccccc43)nc3c2CCCC3)cc1,"target engagement in cells, inhibitor, chemoproteomics",20 mM,inhibition,14.1%
CC/C(=N\NC(=O)NCc1cccc(O)c1)c1ccc(O)c(C)c1O,"enzyme activity, inhibitor",0.1 µM,inhibition,6.2%
N#CCCc1ccc2c(c1)-c1[nH]c3ccc([N+](=O)[O-])cc3c1CC(=O)N2,cell-free assay,0.5 µM,remaining signal,30%
CC(C)(O)c1cncc(-c2nc3ccc(F)cc3n2C2CC2)c1,"cell-free assay, competition with immobilised ligand",1 µM,remaining binding,100%
Oc1ccc(-c2nc(-c3ccncc3)c(-c3ccc(F)cc3)[nH]2)cc1,cell-free assay,0.5 µM,remaining signal,32.8%
Cc1ccc(C(=O)Nc2ccc(CN3CCN(C)CC3)c(C(F)(F)F)c2)cc1C#Cc1cnc2cccnn12,"enzyme activity, inhibitor",23.5 nM,remaining activity,69%
O=C1NC(=O)c2cc(Nc3ccc(F)cc3)c(Nc3ccc(F)cc3)cc21,cell-free assay,0.5 µM,remaining signal,90.6%
Cc1ccc(C(=O)NCc2ccsc2)cc1C#Cc1cn(C(C)C)c2ncnc(N)c12,"enzyme activity, inhibitor",1 µM,activity vs control,5%
